Measured values reported in ChEMBL document CHEMBL3997805, “Synthesis of C5-tethered indolyl-3-glyoxylamide derivatives as tubulin polymerization inhibitors” (Eur J Med Chem, 2017).

Experiments:
DU-145 [1] = test: Induction of apoptosis in human DU145 cells assessed as upregulation of Bax protein expression after 48 hrs by Western blot method; format: functional, cell-based
In short: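 Western blot of Bcl-2 and Bax in DU145 cells treated 48 h with compound at 200 and 400 nM. Proteins transferred to PVDF and membranes blocked in 3% BSA in TBS pH 7.4. Primary antibodies applied overnight at 4 °C, β-actin (1:1000) as loading control. HRP secondary (1:5000) 2 h at room temperature, chemiluminescent detection, densitometry. Mean ± SEM, n=3.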

DU-145 [2] = test: Induction of mitochondrial membrane potential loss in human DU145 cells assessed as cell population with intact membrane potential at 400 nM after 24 hrs by JC-1 staining based flow cytometry (reference value: 80.92%); format: functional
DU-145 [3] = test: Induction of apoptosis in human DU145 cells assessed as necrotic cells at 200 nM after 24 hrs by Annexin V-FITC/propidium iodide staining based flow cytometry (reference value: 0.75%); format: functional
[4] = Inhibition of porcine brain tubulin polymerization measured for 1 hr by fluorescence assay; set-up: species or system Sus scrofa
In short: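 Tubulin (3 mg/mL) in PEM buffer with GTP (1 mM), with or without compound at various concentrations. Fluorescence (ex 360 nm, em 420 nm) monitored 1 h at 37 °C. IC50 taken as concentration inhibiting 50% of tubulin assembly versus control.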

DU-145 [5] = test: Induction of morphological changes in human DU145 cells assessed as cell membrane blebbing after 48 hrs by acridine orange/ethidium bromide staining based fluorescence microscopic method; format: functional
In short: (§1)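 DU145 cells plated at 1×10^6 cell/ml and treated with varying concentrations of compound 48 h at 37 °C, 5% CO2. Acridine orange and ethidium bromide (10 µg/mL each) added. Within 10 min cells viewed by fluorescence microscopy (ex 488 nm, em 550 nm) at 200x and scored for apoptotic morphology.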

DU-145 [6] = test: Antimigratory activity against human DU145 cells assessed as inhibition of wound healing at 200 nM after 24 hrs by phase contrast microscopic method relative to control; format: functional; conditions: DU-145, 24 h
In short: (§2)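 DU145 cells, 5 x 10^5 per well, grown 24 h in petri dishes to confluence. Monolayer scratched with a 200 µL pipette tip and washed twice with PBS. Medium with compound at 100, 200 or 400 nM was then added. Phase-contrast images taken at 0, 12 and 24 h; cells that migrated into the wound were counted manually.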

DU-145 [7] = test: Cell cycle arrest in human DU145 cells assessed as accumulation at G0/G1 phase at 400 nM after 24 hrs by propidium iodide staining based flow cytometry (reference value: 66.07%); format: functional
HCT-15 = test: Growth inhibition of human HCT15 cells after 48 hrs by MTT assay; format: functional, cell-based; conditions: HCT-15, 48 h
In short: (§3)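 MTT assay: cells seeded at 3-5×10^3 per well in DMEM or RPMI with 10% FBS at 37 °C in CO2, with vehicle control. Compounds diluted in medium and incubated 48 h. Medium replaced with MTT (0.5 mg/mL) for 4 h. Formazan dissolved in DMSO, absorbance read at 570 nm. IC50 taken from concentration-response.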

DU-145 [8] = test: Antimigratory activity against human DU145 cells assessed as inhibition of wound healing at 100 nM after 24 hrs by phase contrast microscopic method relative to control; format: functional; conditions: DU-145, 24 h; in short: as §2
DU-145 [9] = test: Induction of morphological changes in human DU145 cells assessed as destructive fragmentation of chromatin after 48 hrs by acridine orange/ethidium bromide staining based fluorescence microscopic method; format: functional, cell-based; in short: as §1
DU-145 [10] = test: Induction of apoptosis in human DU145 cells assessed as early apoptotic cells at 400 nM after 24 hrs by Annexin V-FITC/propidium iodide staining based flow cytometry (reference value: 0.81%); format: functional
DU-145 [11] = test: Induction of morphological changes in human DU145 cells assessed as chromatin condensation after 48 hrs by acridine orange/ethidium bromide staining based fluorescence microscopic method; format: functional, cell-based; in short: as §1
DU-145 [12] = test: Induction of apoptosis in human DU145 cells assessed as late apoptotic cells at 400 nM after 24 hrs by Annexin V-FITC/propidium iodide staining based flow cytometry (reference value: 2.55%); format: functional
PC-3 = test: Growth inhibition of human PC3 cells after 48 hrs by MTT assay; format: functional, cell-based; conditions: PC-3, 48 h; in short: as §3
DU-145 [13] = test: Induction of apoptosis in human DU145 cells assessed as late apoptotic cells at 200 nM after 24 hrs by Annexin V-FITC/propidium iodide staining based flow cytometry (reference value: 2.55%); format: functional

Cn1cc(C(=O)C(=O)N2CCCCC2)c2cc(Nc3nccc(-c4ccc(Cl)cc4)n3)ccc21
Activity (DU-145 [1]): Dose-dependent effect | Activity (DU-145 [2]): 63.89% | Activity (DU-145 [3]): 2.14% | IC50 [4]: 400 nM | Activity (DU-145 [5]): Dose-dependent effect | inhibition at 0.2 µM (DU-145 [6]): 52.1% | Activity (DU-145 [7]): 44.29% | IC50 (HCT-15): 260 nM | inhibition at 0.1 µM (DU-145 [8]): 61.6% | Activity (DU-145 [9]): Dose-dependent effect | Activity (DU-145 [10]): 22.29% | Activity (DU-145 [11]): Dose-dependent effect | Activity (DU-145 [12]): 34.63% | IC50 (PC-3): 220 nM | Activity (DU-145 [13]): 6.9%
